As a reminder, the IC50 is the point on the concentration scale where inhibition reaches its midpoint. By MRT is commonly meant the average time that molecules of a dose stay in the body. By bioavailability is commonly meant dose-corrected exposure relative to a reference, in per cent. A high value points to good availability. Broadly, the half-life is the time needed for the level to fall by half in the phase considered. Lower therefore signals rapid decline. As usually defined, the solubility is the concentration that dissolves in the medium under given conditions. Read a high solubility as a readily soluble substance. One may read the Kp as the ratio of the level in a tissue or fluid to that in plasma or blood.

In data set [1] the target is T1, Tyrosine-protein kinase SYK (Homo sapiens, UniProt P43405). Description: Inhibition of Syk in anti-CD32 stimulated CD14+ human monocytes in presence of 90% human blood assessed as phospho-SLP76 level preincubated for 30 mins followed by anti-CD32 stimulation measured after 5 mins by flow cytometric analysis. (A flow cytometer gives signals particle by particle.)

For data set [2], the target named is T1, Tyrosine-protein kinase SYK.
The target is the same in data set [3]. Description: Inhibition of Syk in anti-igM stimulated human Ramos B cells assessed as phospho-BLNK level preincubated for 30 mins followed by anti-IgM stimulation measured after 15 mins by flow cytometric analysis. The class given is cell-based.
Data set [4] can be described thus: Mean residence time in Sprague-Dawley rat at 1 mg/kg, iv and 3 mg/kg, po administered as cassette dosing. As to conditions: in vivo. The class given is ADME, organism-based. An outline of the steps: (§1)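 Cassette dosing in Sprague Dawley rats: iv 1 mg/kg in NMP/PEG200 (3:7) and po 3 mg/kg in CMC/water/Tween (0.5:99:0.5). Dose-normalized values are marked as such.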

Data set [5] concerns Rattus norvegicus. Description: Dose normalized Cmax in Sprague-Dawley rat at 1 mg/kg, iv and 3 mg/kg, po administered as cassette dosing. The class given is ADME, organism-based. To be noted: in vivo. An outline of the steps:
as §1

Data set [6] deals with Liver microsome. The data set is described as follows: Drug metabolism in human liver microsomes assessed as pyrazole N-demethylation. The class given is ADME. For orientation: Liver microsomes are vesicles of endoplasmic reticulum, rich in cytochrome P450 enzymes.
A further data set concerns the target T2, Aurora kinase A (Homo sapiens, UniProt O14965).
T2 sequence (O14965 whole entry): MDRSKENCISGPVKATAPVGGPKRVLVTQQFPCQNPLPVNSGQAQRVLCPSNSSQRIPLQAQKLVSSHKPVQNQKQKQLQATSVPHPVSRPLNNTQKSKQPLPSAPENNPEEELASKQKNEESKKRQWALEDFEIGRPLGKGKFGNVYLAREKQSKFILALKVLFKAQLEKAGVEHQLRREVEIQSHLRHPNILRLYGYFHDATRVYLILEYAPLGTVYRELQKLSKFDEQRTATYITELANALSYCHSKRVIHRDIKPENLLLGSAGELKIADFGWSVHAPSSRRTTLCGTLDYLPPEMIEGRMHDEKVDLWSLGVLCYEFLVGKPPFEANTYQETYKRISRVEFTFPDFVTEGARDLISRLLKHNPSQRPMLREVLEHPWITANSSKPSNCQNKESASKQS
Description: Inhibition of aurora A kinase (unknown origin) by enzymatic assay.

Data set [7] in a line: Clearance in Sprague-Dawley rat at 1 mg/kg, iv and 3 mg/kg, po administered as cassette dosing. The class given is ADME, organism-based. To be noted: in vivo. An outline of the steps:
as §1

Data set [8] concerns Liver microsome. Description: Drug metabolism in human liver microsomes assessed as pyrazole hydroxylation. The class given is ADME.
Data set [9] concerns Liver microsome. Description: Drug metabolism in rat liver microsomes assessed as pyrazole hydroxylation. The class given is ADME.
Data set [10] in a line: Volume of distribution at steady state in Sprague-Dawley rat at 1 mg/kg, iv and 3 mg/kg, po administered as cassette dosing. The class given is ADME, organism-based. As to conditions: in vivo, read-out: Vdss. An outline of the steps:
as §1

Data set [11] concerns Liver microsome. The data set is described as follows: Drug metabolism in rat liver microsomes assessed as lactam hydroxylation. The class given is ADME.
Data set [12] can be described thus: Oral bioavailability in Sprague-Dawley rat at 3 mg/kg administered as cassette dosing. To be noted: in vivo. The class given is ADME, organism-based. The gist of the method: as §1
In data set [13] the test system is Liver microsome. The data set is described as follows: Drug metabolism in rat liver microsomes assessed as pyrazole N-demethylation. The class given is ADME.
The subject of data set [14] is Liver microsome. Description: Drug metabolism in human liver microsomes assessed as lactam hydroxylation. The class given is ADME.
In data set [15] the test system is Rattus norvegicus. The data set is described as follows: Dose normalized AUC in Sprague-Dawley rat at 3 mg/kg, po administered as cassette dosing. The class given is ADME, organism-based. To be noted: in vivo. The gist of the method: as §1
Data set [16] can be described thus: Protein binding in human. The class given is ADME, organism-based. As to conditions: plasma, read-out: PB (converted).
A short description of data set [17]: Half life in rat liver microsomes. The class given is ADME.
Data set [18] is described as follows: Solubility in pH 6.8 solution. The class given is physicochemical.
The test system of the next data set is Liver. Description: Drug level in rat liver at 1 mg/kg, iv. The class given is ADME, organism-based. To be noted: in vivo. The gist of the method:
(§2)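 Rats received a single iv dose of 1 mg/kg. Compound concentrations were measured in blood, liver and kidney and expressed as ng/g.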

A further data set deals with Blood. The data set is described as follows: Drug level in rat blood at 1 mg/kg, iv. The class given is ADME, organism-based. As to conditions: in vivo. The gist of the method:
as §2

Data set [19] in a line: Ratio of drug level in kidney to blood in rat at 1 mg/kg, iv. The class given is ADME, organism-based. An outline of the steps: (§3)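 Rats received a single 1 mg/kg iv dose. Compound levels were then measured in blood, liver and kidney and expressed as ng/g of matrix. The ratio is tissue level over blood level.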
In data set [20] the target is T3, Voltage-gated inwardly rectifying potassium channel KCNH2 (Homo sapiens, UniProt Q12809). Description: Inhibition of human ERG by automated patch clamp assay. (In general: The patch-clamp technique gives a direct electrical read-out from membranes.)
The target of data set [21] is T3, Voltage-gated inwardly rectifying potassium channel KCNH2. The data set is described as follows: Inhibition of human ERG at 30 uM by manual patch clamp assay.
Data set [22] can be described thus: Ratio of drug level in liver to blood in rat at 1 mg/kg, iv. The class given is ADME, organism-based. An outline of the steps:
as §3

The test system of another data set is Kidney. The data set is described as follows: Drug level in rat kidney at 1 mg/kg, iv. The class given is ADME, organism-based. As to conditions: in vivo. The gist of the method: as §2

Where only a bound is given, the exact number is not on record here.

T3 sequence (Q12809 whole entry): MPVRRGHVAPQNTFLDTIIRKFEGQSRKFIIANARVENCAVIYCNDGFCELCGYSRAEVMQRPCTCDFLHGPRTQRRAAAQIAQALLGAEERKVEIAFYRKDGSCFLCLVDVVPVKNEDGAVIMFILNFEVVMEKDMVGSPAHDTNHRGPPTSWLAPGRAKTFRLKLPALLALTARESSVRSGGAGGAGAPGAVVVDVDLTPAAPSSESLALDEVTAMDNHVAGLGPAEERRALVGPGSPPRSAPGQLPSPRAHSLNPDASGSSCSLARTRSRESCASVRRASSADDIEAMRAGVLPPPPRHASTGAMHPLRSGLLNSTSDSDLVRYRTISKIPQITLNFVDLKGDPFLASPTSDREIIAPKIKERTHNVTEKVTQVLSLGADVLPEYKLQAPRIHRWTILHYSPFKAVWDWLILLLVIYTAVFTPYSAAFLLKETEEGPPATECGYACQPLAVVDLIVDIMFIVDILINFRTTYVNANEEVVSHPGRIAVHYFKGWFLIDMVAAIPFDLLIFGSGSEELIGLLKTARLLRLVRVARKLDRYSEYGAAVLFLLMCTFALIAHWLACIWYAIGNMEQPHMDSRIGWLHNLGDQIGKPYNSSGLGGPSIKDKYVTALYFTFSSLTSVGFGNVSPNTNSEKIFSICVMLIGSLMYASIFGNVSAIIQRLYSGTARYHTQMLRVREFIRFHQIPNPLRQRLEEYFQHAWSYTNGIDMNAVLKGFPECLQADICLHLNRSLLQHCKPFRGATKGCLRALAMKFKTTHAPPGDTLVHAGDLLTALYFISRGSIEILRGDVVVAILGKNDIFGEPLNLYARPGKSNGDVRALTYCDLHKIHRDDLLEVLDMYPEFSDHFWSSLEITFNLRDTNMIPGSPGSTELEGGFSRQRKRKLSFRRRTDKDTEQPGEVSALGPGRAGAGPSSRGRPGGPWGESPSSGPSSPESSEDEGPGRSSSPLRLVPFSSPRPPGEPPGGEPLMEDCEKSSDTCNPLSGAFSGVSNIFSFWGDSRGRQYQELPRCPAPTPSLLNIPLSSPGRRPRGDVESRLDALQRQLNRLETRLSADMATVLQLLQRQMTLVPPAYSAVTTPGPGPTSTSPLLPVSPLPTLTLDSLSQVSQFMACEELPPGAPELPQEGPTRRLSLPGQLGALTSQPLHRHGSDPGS

On to `C[C@@H](Oc1cc(-c2cnn(C(F)F)c2)cc2nscc12)[C@H]1CNC(=O)C1`, for which the IC50 in data set [1] is 1020 nM; in data set [2], 57 nM; in data set [3], 340 nM. The same compound came in with a mean residence time MRT in [4] of 156 min. For the same compound, in the data set on Rattus norvegicus [5], the Cmax/dose stood at 263 nM.
`C[C@@H](Oc1cc(-c2cnn(C(F)F)c2)cc2ncsc12)[C@H]1CNC(=O)O1`: the IC50 in data set [1] came to 230 nM; in data set [2], 9 nM; in data set [3], 107 nM. Further, the MRT in [4] amounted to 282 min. Moreover, the Cmax/dose in the data set on Rattus norvegicus [5] is given as 803 nM.
In the case of `C[C@@H](Oc1nc(-c2cnn(C)c2)cc2ncsc12)[C@H]1CNC(=O)C1`, the IC50 in data set [1] worked out at 538 nM; in [2] it was 26 nM; in data set [3] it was 284 nM. In data set [4], this compound came in with an MRT of 42 min. The compound further registered a Cmax/dose in the data set on Rattus norvegicus [5] of 103 nM.
The like results for `C[C@@H](Oc1cc(-c2cnn(C(F)F)c2)cc2nscc12)[C@H]1CNC(=O)O1` were, in that order, 197 nM, 16 nM, 328 nM, 168 min and 614 nM.
Take `C[C@@H](Oc1cc(-c2cnn(C)c2)cc2nscc12)[C@H]1CNC(=O)O1`: the Drug metabolism entry with Liver microsome [6], with Liver microsome [8], with Liver microsome [9], with Liver microsome [11], in the data set on Liver microsome [13] and in the data set with Liver microsome [14] was “metabolite_detected” in each case. The same compound displayed a half-maximal inhibitory concentration (IC50) at Aurora kinase A of no more than 100 nM. The compound also came in with a clearance in [7] of 12 mL/min/kg. In addition, in [10], the Vd was 1.5 L/kg. Also, the bioavailability in [12] was found to be 100%. In data set [4], this compound returned an MRT of 120 min. This compound also yielded a Cmax/dose in the data set with Rattus norvegicus [5] of 477 nM.
On to `COc1ccc(-c2cc3ncsc3c(O[C@H](C)[C@H]3CNC(=O)C3)n2)cc1OC`, for which the Drug metabolism result with Liver microsome [6], in the data set on Liver microsome [8], in the data set on Liver microsome [9], in the data set on Liver microsome [11], with Liver microsome [13] and with Liver microsome [14] was “metabolite_detected” throughout. Moreover, the IC50 at Aurora kinase A is no more than 100 nM; in data set [1], 517 nM; in [2], 5 nM; in data set [3] it was 132 nM. For the same compound, in data set [7], the clearance was determined as 53 mL/min/kg. Besides, in the data set on Rattus norvegicus [15], the AUC/dose was 858 nM.hr/(mg/kg). In addition, the Vd in data set [10] amounted to 1.2 L/kg. In addition, the bioavailability in data set [12] came out at 35%. The same compound returned an MRT in data set [4] of 24 min. In the data set on Rattus norvegicus [5], this compound displayed a Cmax/dose of 178 nM.
Regarding `C[C@@H](Oc1nc(-c2cnn(C)c2)cc2nscc12)[C@H]1CNC(=O)C1`, the Drug metabolism result in the data set on Liver microsome [6], in the data set with Liver microsome [8], with Liver microsome [9], with Liver microsome [11], in the data set on Liver microsome [13] and with Liver microsome [14] was “metabolite_detected” throughout. Besides, the IC50 turned out to be 800 nM on Aurora kinase A, 290 nM in [1], 40 nM in [2] and 247 nM in data set [3]. Moreover, the fraction unbound in data set [16] was 0.2. Moreover, the clearance in data set [7] came out at 86 mL/min/kg. For the same compound, the AUC/dose in the data set on Rattus norvegicus [15] is given as 577 nM.hr/(mg/kg). The compound also returned a half-life in data set [17] of 34 min. Also, the Vd in data set [10] was 2.4 L/kg. For the same compound, the bioavailability in data set [12] amounted to 27%. The solubility in data set [18] was greater than 1000 µM. Also, the MRT in [4] is 30 min. The compound further came in with a Cmax/dose in the data set with Rattus norvegicus [5] of 109 nM.
In the case of `C[C@@H](Oc1cc(-c2cnn(C)c2)cc2ncsc12)[C@H]1CNC(=O)C1`, the half-inhibitory concentration (IC50) in data set [1] turned out to be 186 nM; in [2], 33 nM; in [3], 89 nM.
On to `CN(C)c1ccc(-c2cc3ncccc3c(NCCCN)n2)cc1`, for which the Drug metabolism result in the data set on Liver microsome [6], in the data set on Liver microsome [8], in the data set on Liver microsome [9], in the data set on Liver microsome [11], in the data set with Liver microsome [13] and in the data set with Liver microsome [14] was “metabolite_detected” throughout.
In the case of `NC(=O)c1nnc(N[C@@H]2CCCC[C@@H]2N)nc1Nc1cccc2cc[nH]c12`, the figures for the Drug uptake in the data set on Liver, in the data set with Blood and in the data set with Kidney were 9175 ng/g, 41 ng/g and 3866 ng/g, respectively. Besides, the Kp in data set [19] and in data set [22] was 100 each time. In data set [20], this compound had an IC50 of 28000 nM. Further, the “inhibition (INH)” value in data set [21] is on record as “Not Active”. Also, the Cmax/dose with Rattus norvegicus [5] turned out to be 80 nM.
Turning to `C[C@@H](Oc1cc(-c2cnn(C)c2)cc2nscc12)[C@H]1CNC(=O)C1`, the Drug metabolism entry in the data set on Liver microsome [6], with Liver microsome [8], in the data set on Liver microsome [9], in the data set with Liver microsome [11], in the data set on Liver microsome [13] and with Liver microsome [14] was “metabolite_detected” each time. For the same compound, the IC50 on Aurora kinase A amounted to 576 nM; in [1] it was 298 nM; in data set [2], 46 nM; in data set [3], 161 nM. In addition, the fraction unbound in [16] is 0.2. The compound also returned a clearance in [7] of 45 mL/min/kg. For the same compound, in the data set with Rattus norvegicus [15], the AUC/dose is 1056 nM.hr/(mg/kg). In addition, the half-life in data set [17] is 34 min. In addition, the Vd in data set [10] was 2.4 L/kg. This compound returned a bioavailability in [12] of 30%. The solubility in data set [18] is greater than 1000 µM. Further, the MRT in data set [4] was 54 min. This compound showed a Cmax/dose in the data set with Rattus norvegicus [5] of 94 nM.

The values are drawn from ChEMBL document CHEMBL3621151, “Orally bioavailable Syk inhibitors with activity in a rat PK/PD model” (Bioorg Med Chem Lett, 2015).
